In PubChem BioAssay:
Activity calls are given as the source filed them. Rule as the data show it, unless noted: active = inhibition above about 30%; inactive = the rest.

How the values were obtained:
[1] = Her2 expression decrease, cell viability multiplex – SKBR3 breast tumor cells, AlphaScreen, ATP viability, primary screen (AID 461;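 active = Her2 level under about 52% in both replicate screens, with viability over 70% of control, limit read from the data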;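 as to Her2 level: lower value means less Her2 protein in the cells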;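 as to viability: percent of carrier control wells set as 100% viability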); details: SKBR3 Her2 protein level, 18-24 h, measured here: SKBR3 viability, ATP luminescence, at 10 µM
[2] = molecular target: Receptor tyrosine-protein kinase erbB-2 (Homo sapiens) (UniProt P04626); assay: as above; details: 18-24 h, at 10 µM, stronger effect = lower value
Sequence of Receptor tyrosine-protein kinase erbB-2 (Homo sapiens) (P04626 whole entry, looked up): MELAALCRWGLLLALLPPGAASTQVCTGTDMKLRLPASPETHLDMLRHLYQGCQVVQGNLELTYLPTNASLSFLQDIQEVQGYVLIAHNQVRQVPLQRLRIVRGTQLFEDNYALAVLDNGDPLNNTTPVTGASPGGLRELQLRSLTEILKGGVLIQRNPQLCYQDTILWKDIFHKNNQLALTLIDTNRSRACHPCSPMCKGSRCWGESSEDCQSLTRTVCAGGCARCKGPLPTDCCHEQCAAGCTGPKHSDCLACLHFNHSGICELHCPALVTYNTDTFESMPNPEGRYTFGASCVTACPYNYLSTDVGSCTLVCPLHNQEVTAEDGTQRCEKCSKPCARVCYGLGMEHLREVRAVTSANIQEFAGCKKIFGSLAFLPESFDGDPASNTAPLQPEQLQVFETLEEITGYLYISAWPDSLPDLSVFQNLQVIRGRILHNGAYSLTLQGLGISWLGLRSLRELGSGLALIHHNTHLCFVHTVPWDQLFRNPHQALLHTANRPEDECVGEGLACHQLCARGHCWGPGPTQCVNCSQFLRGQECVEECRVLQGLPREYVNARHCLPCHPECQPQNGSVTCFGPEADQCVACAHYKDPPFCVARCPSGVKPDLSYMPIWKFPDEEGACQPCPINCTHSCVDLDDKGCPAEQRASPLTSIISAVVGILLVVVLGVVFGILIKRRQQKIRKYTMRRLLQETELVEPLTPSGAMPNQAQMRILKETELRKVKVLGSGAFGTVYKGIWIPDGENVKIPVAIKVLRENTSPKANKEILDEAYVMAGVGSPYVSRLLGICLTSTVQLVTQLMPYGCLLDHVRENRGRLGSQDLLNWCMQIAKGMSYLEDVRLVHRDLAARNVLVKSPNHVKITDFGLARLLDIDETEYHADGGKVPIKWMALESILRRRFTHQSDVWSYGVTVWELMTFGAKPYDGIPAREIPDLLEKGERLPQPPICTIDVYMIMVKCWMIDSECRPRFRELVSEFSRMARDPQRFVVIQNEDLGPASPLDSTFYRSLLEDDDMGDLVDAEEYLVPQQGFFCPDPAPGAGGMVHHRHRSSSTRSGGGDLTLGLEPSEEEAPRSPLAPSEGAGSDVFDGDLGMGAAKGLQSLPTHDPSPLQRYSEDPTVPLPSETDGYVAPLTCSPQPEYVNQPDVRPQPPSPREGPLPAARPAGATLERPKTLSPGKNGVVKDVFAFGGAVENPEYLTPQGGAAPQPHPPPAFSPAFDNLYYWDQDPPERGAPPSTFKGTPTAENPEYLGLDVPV

[3] = reduced viability of SK-BR-3 breast cancer cells – cell-based, 24 h, human, pilot screen (AID 572;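 active = viability at or below 10% of carrier control in both of two separate runs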;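 also: compound exposure lasted between 18 and 24 h rather than exactly 24 h; 100% = carrier-treated control wells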); details: SK-BR-3 viability, CellTiter-Glo luminescence, at 10 µM, stronger effect = lower value
[4] = HUVEC growth inhibition – cell-based, human, primary screen (AID 575;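 active = viability at or below 30% in both replicate assays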;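 also: 100% = median of untreated cell wells with 0.1% DMSO on each plate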); details: HUVEC proliferation, CellTiter-Glo luminescence, 72 h; at 10 µM; stronger effect = lower value
In short: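 Test system – primary HUVEC, no more than 12 passages · Dosing – one dose, 10 µM final, 0.1% DMSO · Times – 72 h treatment at 37 °C · Measured by – ATP-based CellTiter-Glo luminescent read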

[5] = H69AR cell proliferation blockers – human, duplicate replicates, primary screen (AID 580;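 active = viability at or under a set limit in both replicates, limit being median viability minus 3 SD, cut at about 48% in these data, passing the limit was not always enough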;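 also: 100% = mean luminescence of untreated wells and 0% = no signal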); details: H69AR lung tumor cells viability, ATP luminescence, 72 h; at 10 µM; stronger effect = lower value
[6] = MRP1 drug-resistance reversers in H69AR cells – cell-based, doxorubicin co-treatment, pilot screen (AID 601;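 active = viability loss from added drug above about 55%, and viability with drug at most 40%, in both replicates, limit read from the data, passing the limit was not always enough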); details: CellTiter-Glo, 72 h, at 10 µM; for differential viability (reversal): stronger effect = higher value
[7] = yeast transport mutant growth inhibition pilot in 384-well plates, post-Golgi transport modulator project (AID 636; in the data active = inhibition above about 31%); details: absorbance 615 nm, about 18 h, stronger effect = higher value
[8] = growth suppression of yeast trafficking mutant, preliminary HTS, modulators of trafficking downstream of Golgi apparatus project, 1536-format plate, OD 615 nm (AID 637); details: yeast transport mutant growth, absorbance 615 nm, 18 h; stronger effect = higher value
[9] = H69AR cells + 2 uM doxorubicin, measured here: viability with 2 uM doxorubicin, stronger effect = lower value
[10] = H69AR cells, compound alone cytotoxicity

SMILES	viability [1]	Her2 level [2]	viability [3]	viability [4]	viability [5]	differential viability (reversal) ([6]; H69AR cells + 2 uM doxorubicin)	viability [6, 9]	viability [6, 10]	inhibition [7]	inhibition [8]
CN(C)S(=O)(=O)c1ccc(C(=O)NCc2cccs2)cc1	82%	87% (inactive)	82% (inactive)	101% (inactive)	101% (inactive)	8.48% (inactive)	92.8%	101%	-4.05% (inactive)	3.81% (inactive)
COc1cc2nc(C3CCC3)n(NC(=O)C3CCCC(OC)C3)c(=O)c2cc1OC (stereo not given)	100%	110% (inactive)	100% (inactive)	117% (inactive)	92.2% (inactive)	-5.31% (inactive)	97.5%	92.2%	-9.86% (inactive)	-0.67% (inactive)
NC(=O)CCS(=O)(=O)CCN1CCCCC1	93.5%	86% (inactive)	93.5% (inactive)	102% (inactive)	93.2% (inactive)	-0.51% (inactive)	93.7%	93.2%	-0.13% (inactive)	-2.95% (inactive)
C(=N\n1cnnc1)/c1cccnc1	87.5%	107% (inactive)	87.5% (inactive)	105% (inactive)	98.6% (inactive)	9.86% (inactive)	88.8%	98.6%	4.34% (inactive)	0.36% (inactive)
CC(=O)Nc1ccc(S(=O)(=O)N2CCN=C2C)cc1	92.5%	95% (inactive)	92.5% (inactive)	109% (inactive)	99.4% (inactive)	2.62% (inactive)	96.8%	99.4%	-6.27% (inactive)	-5.08% (inactive)
Cc1ccccc1NS(=O)(=O)c1cc(S(C)(=O)=O)ccc1Cl	96%	98.5% (inactive)	96% (inactive)	110% (inactive)	94.4% (inactive)	3.12% (inactive)	91.3%	94.4%	-2.4% (inactive)	-4.29% (inactive)
CC(C)N(C(=O)CSc1nnc(NC(=O)C2CCC2)s1)C(C)C	82.5%	90.5% (inactive)	82.5% (inactive)	90.4% (inactive)	92.9% (inactive)	3.82% (inactive)	89%	92.9%	-1.47% (inactive)	-2.42% (inactive)
CC(=O)c1c(C)nn(CC(O)COc2ccc3c(c2)CCC3)c1C (stereo not given)	93.5%	105% (inactive)	93.5% (inactive)	94.4% (inactive)	87.4% (inactive)	3.44% (inactive)	83.9%	87.4%	1.33% (inactive)	-6.03% (inactive)
CCCOc1ccc(OCCSc2ncccn2)cc1	97%	91% (inactive)	97% (inactive)	99.6% (inactive)	102% (inactive)	18.8% (inactive)	83.1%	102%	-6.67% (inactive)	-0.79% (inactive)
Cc1ccc(NC(=O)CSc2nnc(-c3ccncc3)n2C)cc1C	90%	117% (inactive)	90% (inactive)	110% (inactive)	92.2% (inactive)	3.42% (inactive)	88.8%	92.2%	1.08% (inactive)	25.9% (inactive)
O=C(CP(=O)(CO)CO)c1ccc(Cl)cc1	100%	95% (inactive)	100% (inactive)	100% (inactive)	101% (inactive)	8.5% (inactive)	92.3%	101%	-0.26% (inactive)	-2.18% (inactive)
COC(=O)c1oc2ccc(Br)cc2c1NC(=O)CN1CCN(C)CC1	92.5%	100% (inactive)	92.5% (inactive)	101% (inactive)	96.6% (inactive)	16.2% (inactive)	80.3%	96.6%	1.18% (inactive)	0.55% (inactive)
Cc1ccccc1-c1nc(CS(=O)(=O)CC(=O)NCc2ccc3c(c2)OCO3)c(C)o1	99%	89% (inactive)	99% (inactive)	87.3% (inactive)	87.8% (inactive)	2.28% (inactive)	85.5%	87.8%	-4.53% (inactive)	3.61% (inactive)
CN1CCCN(CC(O)COCc2cccs2)CC1 (stereo not given)	89.5%	84% (inactive)	89.5% (inactive)	87.3% (inactive)	111% (inactive)	14.2% (inactive)	96.6%	111%	-5.54% (inactive)	-1.8% (inactive)
COc1ccc2nc(NC(=O)C(NS(=O)(=O)c3cccs3)C(C)C)sc2c1 (stereo not given)	90.5%	77% (inactive)	90.5% (inactive)	70.7% (inactive)	92.7% (inactive)	5.86% (inactive)	86.9%	92.7%	-2.5% (inactive)	-5.64% (inactive)
Cc1occc1C(=O)Nc1ccccc1NC(=O)c1ccoc1C	96.5%	101% (inactive)	96.5% (inactive)	90.9% (inactive)	100% (inactive)	8.43% (inactive)	92%	100%	-4.67% (inactive)	0.48% (inactive)

SMILES	viability [1]	Her2 level [2]	viability [3]	viability [4]	viability [5]	differential viability (reversal) ([6]; H69AR cells + 2 uM doxorubicin)	viability [6, 9]	viability [6, 10]	inhibition [7]	inhibition [8]
Cn1c(=O)c2c([nH]c(=O)n2C)n(C)c1=O	104%	84.5% (inactive)	104% (inactive)	88.7% (inactive)	90.2% (inactive)	-5.03% (inactive)	95.3%	90.2%	-2.21% (inactive)	7.21% (inactive)
COC(=O)c1cc(OC)c(OC)cc1NC(=O)CCC1CCCC1	103%	95% (inactive)	103% (inactive)	88.8% (inactive)	102% (inactive)	-3.46% (inactive)	106%	102%	0.39% (inactive)	9.05% (inactive)
O=S(=O)(c1ccc(Br)s1)N1CCCCC1	96.5%	97.5% (inactive)	96.5% (inactive)	89.5% (inactive)	94% (inactive)	2.88% (inactive)	91.1%	94%	-1.32% (inactive)	-2.13% (inactive)
Cn1c(C(=O)NCC2CCCO2)cc2c(=O)[nH]c3ccccc3c21 (stereo not given)	81%	98% (inactive)	81% (inactive)	108% (inactive)	88.4% (inactive)	4.57% (inactive)	83.8%	88.4%	-4.67% (inactive)	-7.05% (inactive)
COC(=O)[C@H](C)NC(=O)Nc1cc(OC)ccc1OC	121%	81.5% (inactive)	121% (inactive)	61.1% (inactive)	75.1% (inactive)	25% (inactive)	50.1%	75.1%	-2.34% (inactive)	-0.48% (inactive)
Cc1nc2nc(SCC(=O)NCc3ccco3)nn2c(C)c1Cc1ccccc1	83%	108% (inactive)	83% (inactive)	97.3% (inactive)	75.2% (inactive)	-2% (inactive)	77.2%	75.2%	-5.27% (inactive)	-3% (inactive)
COc1cc(NC2=CC(=O)CC(C)(C)C2)cc(OC)c1	77%	133% (inactive)	77% (inactive)	85.5% (inactive)	96.8% (inactive)	6.11% (inactive)	90.6%	96.8%	0.26% (inactive)	-7.17% (inactive)
COc1ccc(-c2cc(C(F)(F)F)nc(SCCC(=O)N3CCOCC3)n2)cc1	116%	90.5% (inactive)	116% (inactive)	94.1% (inactive)	90% (inactive)	3.6% (inactive)	86.4%	90%	-1.71% (inactive)	2.46% (inactive)
Cc1ccccc1N1C(N)=NC(N)=NC1(C)C	107%	84% (inactive)	107% (inactive)	98.3% (inactive)	90.6% (inactive)	-0.97% (inactive)	91.5%	90.6%	-3.9% (inactive)	-3.17% (inactive)
O=C(OCc1nnc(-c2ccc(Cl)cc2)o1)c1ccc(=O)n(Cc2ccccc2)n1	84.5%	84.5% (inactive)	84.5% (inactive)	102% (inactive)	95.1% (inactive)	13.1% (inactive)	82.1%	95.1%	-4.81% (inactive)	-9% (inactive)
COc1ccc(C(=O)N2CCN(S(=O)(=O)c3cc(Cl)ccc3OC)CC2)cc1	108%	100% (inactive)	108% (inactive)	95.6% (inactive)	103% (inactive)	1.29% (inactive)	102%	103%	-2.37% (inactive)	8.33% (inactive)
O=C(Nc1ccc2c(c1)OCCO2)C1CCCN1S(=O)(=O)c1cccc2cccnc12 (stereo not given)	92%	100% (inactive)	92% (inactive)	100% (inactive)	96.8% (inactive)	14.4% (inactive)	82.3%	96.8%	-1.33% (inactive)	-0.98% (inactive)
Cc1cc(C)c2[nH]c(=O)c(C(c3nnnn3Cc3ccc4c(c3)OCO4)N3CCC(C)CC3)cc2c1 (stereo not given)	90%	106% (inactive)	90% (inactive)	84.4% (inactive)	86.7% (inactive)	-6.47% (inactive)	93.1%	86.7%	-4.67% (inactive)	-6.83% (inactive)
CCCCn1c(SCC(=O)Nc2cc(C)on2)nnc1-c1cccnc1	96.5%	111% (inactive)	96.5% (inactive)	87.8% (inactive)	104% (inactive)	-2.12% (inactive)	106%	104%	-0.67% (inactive)	11% (inactive)
COc1cc(C2c3c(n[nH]c3C)C(=O)N2c2ccc(Br)cc2)ccc1O (stereo not given)	95%	62.5% (inactive)	95% (inactive)	73.9% (inactive)	87.8% (inactive)	5.68% (inactive)	82.2%	87.8%	-0.13% (inactive)	-1% (inactive)
Cc1cccc(NC(=O)CCN2CCN(C/C=C/c3ccccc3)CC2)c1	87.5%	84.5% (inactive)	87.5% (inactive)	66% (inactive)	86.3% (inactive)	-9.71% (inactive)	96.1%	86.3%	-2.53% (inactive)	3.23% (inactive)
